Tests used:
Plasmodium falciparum [1] = assay: Antimalarial activity against chloroquine-sensitive Plasmodium falciparum 3D7 infected in erythrocytes after 48 hrs by SYBR Green 1-based fluorescence assay; assay type: functional, organism-based; details: 3D7, 48 h
Plasmodium falciparum [2] = assay: Antimalarial activity against chloroquine-resistant Plasmodium falciparum Dd2 infected in erythrocytes after 48 hrs by SYBR Green 1-based fluorescence assay; assay type: functional, organism-based; details: Dd2, 48 h
MCF7 = assay: Cytotoxicity against human MCF7 cells after 24 hrs by MTT assay; assay type: functional, cell-based; details: MCF7, 24 h
Summary of the method: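 MCF-7 breast cancer cells grown in RPMI 1640 with 10% heat-inactivated horse serum, 2 mM L-glutamine and antibiotics, 5% CO2, 37 °C. 2 × 10^4 cells per well exposed to increasing compound concentrations for 24 h at 37 °C. MTT added (5 mg/mL stock), 4 h, then 10% SDS overnight. OD read at 550 nm (ref 630 nm). IC50 from growth inhibition; mean ± SD, three experiments.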

[3] = Selectivity index, ratio of IC50 for human MCF7 cells to IC50 for chloroquine-resistant Plasmodium falciparum Dd2; assay type: toxicity, cell-based; details: read-out: Ratio IC50
[4] = Selectivity index, ratio of IC50 for human MCF7 cells to IC50 for chloroquine-sensitive Plasmodium falciparum 3D7; assay type: toxicity, cell-based; details: read-out: Ratio IC50

`CO[C@H]1C=C2[C@@H](CC[C@H](O)C2(C)C)[C@]2(C)C[C@@H](O)[C@]3(C)[C@@H]([C@H](C)C[C@@H](O)C=C(C)C)CC[C@@]3(C)[C@H]12` [CUCURBALSAMINOL C] showed an IC50 (Plasmodium falciparum [1]) of 52.7 µM, an IC50 (Plasmodium falciparum [2]) of 67.6 µM and an IC50 (MCF7) of 43.3 µM. The selectivity ratio [3] was 0.6 and the selectivity ratio [4] was 0.8.

Compound `CO[C@H]1C=C2[C@@H](CC[C@H](O)C2(C)C)[C@]2(C)CC[C@]3(C)[C@@H]([C@H](C)C[C@@H](O)C=C(C)C)CC[C@@]3(C)[C@H]12` [KARAVELAGENIN C] has an IC50 (Plasmodium falciparum [1]) of 10.4 µM, an IC50 (Plasmodium falciparum [2]) of 11.2 µM and an IC50 (MCF7) of 16.7 µM. The selectivity ratio [3] was 1.4 and the selectivity ratio [4] was 1.6.

Work on `CO[C@H]1C=C2[C@@H](CC[C@H](O)C2(C)C)[C@]2(C)CC[C@]3(C)[C@@H]([C@H](C)C[C@H](C=C(C)C)OC(C)=O)CC[C@@]3(C)[C@H]12` [KARAVOATE A] yielded an IC50 (Plasmodium falciparum [1]) of 6.7 µM, an IC50 (Plasmodium falciparum [2]) of 9.2 µM and an IC50 (MCF7) of 22.9 µM. For the same compound, the selectivity ratio [3] was 2.5 and the selectivity ratio [4] was 3.4.

`CO[C@H]1C=C2[C@@H](CC[C@H](OC(C)=O)C2(C)C)[C@]2(C)CC[C@]3(C)[C@@H]([C@H](C)C[C@H](C=C(C)C)OC(C)=O)CC[C@@]3(C)[C@H]12` [KARAVOATE B] showed an IC50 (Plasmodium falciparum [1]) of 0.5 µM, an IC50 (Plasmodium falciparum [2]) of 0.5 µM and an IC50 (MCF7) of 68.1 µM. For the same compound, the selectivity ratio [3] was 126 and the selectivity ratio [4] was 151.

`CCC(=O)O[C@@H](C=C(C)C)C[C@@H](C)[C@H]1CC[C@@]2(C)[C@@H]3[C@@H](OC)C=C4[C@@H](CC[C@H](O)C4(C)C)[C@]3(C)CC[C@]12C` [KARAVOATE C] showed an IC50 (Plasmodium falciparum [1]) of 5.1 µM, an IC50 (Plasmodium falciparum [2]) of 22 µM and an IC50 (MCF7) of 19.1 µM. The selectivity ratio [3] was 0.9 and the selectivity ratio [4] was 3.7.

Work on `CCC(=O)O[C@H]1CC[C@@H]2C(=C[C@H](OC)[C@@H]3[C@@]2(C)CC[C@]2(C)[C@@H]([C@H](C)C[C@H](C=C(C)C)OC(=O)CC)CC[C@@]32C)C1(C)C` [KARAVOATE D] yielded an IC50 (Plasmodium falciparum [1]) of 1.5 µM, an IC50 (Plasmodium falciparum [2]) of 0.4 µM and an IC50 (MCF7) of over 133 µM. For the same compound, the selectivity ratio [3] was over 350 and the selectivity ratio [4] was over 89.

In the case of `CCCC(=O)O[C@@H](C=C(C)C)C[C@@H](C)[C@H]1CC[C@@]2(C)[C@@H]3[C@@H](OC)C=C4[C@@H](CC[C@H](O)C4(C)C)[C@]3(C)CC[C@]12C` [KARAVOATE E], the IC50 (Plasmodium falciparum [1]) is reported as 3.5 µM, the IC50 (Plasmodium falciparum [2]) is reported as 0.6 µM and the IC50 (MCF7) is reported as 73.8 µM. It also gave a selectivity ratio [3] of 116 and a selectivity ratio [4] of 20.8.

With `CCCC(=O)O[C@H]1CC[C@@H]2C(=C[C@H](OC)[C@@H]3[C@@]2(C)CC[C@]2(C)[C@@H]([C@H](C)C[C@H](C=C(C)C)OC(=O)CCC)CC[C@@]32C)C1(C)C` [KARAVOATE F] the IC50 (Plasmodium falciparum [1]) was 6.9 µM, the IC50 (Plasmodium falciparum [2]) was 8.4 µM and the IC50 (MCF7) was over 133 µM. The selectivity ratio [3] was over 15.8 and the selectivity ratio [4] was over 19.4.

For `CO[C@H]1C=C2[C@@H](CC[C@H](OC(=O)c3ccccc3)C2(C)C)[C@]2(C)CC[C@]3(C)[C@@H]([C@H](C)C[C@H](C=C(C)C)OC(=O)c4ccccc4)CC[C@@]3(C)[C@H]12` [KARAVOATE H], the IC50 (Plasmodium falciparum [1]) was 36.4 µM, the IC50 (Plasmodium falciparum [2]) was 30.5 µM and the IC50 (MCF7) was over 133 µM. It also gave a selectivity ratio [3] of over 4.4 and a selectivity ratio [4] of over 3.7.

`CO[C@H]1C=C2[C@@H](CC[C@H](O)C2(C)C)[C@]2(C)CC[C@]3(C)[C@@H]([C@H](C)C[C@H](C=C(C)C)OC(=O)c4ccc([N+](=O)[O-])cc4)CC[C@@]3(C)[C@H]12` [KARAVOATE I] gave an IC50 (Plasmodium falciparum [1]) of 2.6 µM, an IC50 (Plasmodium falciparum [2]) of 0.5 µM and an IC50 (MCF7) of over 133 µM. It also gave a selectivity ratio [3] of over 296 and a selectivity ratio [4] of over 51.4.

With `CO[C@H]1C=C2[C@@H](CC[C@H](OC(=O)c3ccc([N+](=O)[O-])cc3)C2(C)C)[C@]2(C)CC[C@]3(C)[C@@H]([C@H](C)C[C@H](C=C(C)C)OC(=O)c4ccc([N+](=O)[O-])cc4)CC[C@@]3(C)[C@H]12` [KARAVOATE J] the IC50 (Plasmodium falciparum [1]) was 18.6 µM, the IC50 (Plasmodium falciparum [2]) was 20.7 µM and the IC50 (MCF7) was over 133 µM. The selectivity ratio [3] was over 6.43 and the selectivity ratio [4] was over 7.2.

In the case of `CO[C@H]1C=C2[C@@H](CC[C@H](O)C2(C)C)[C@]2(C)CC[C@]3(C)[C@@H]([C@H](C)C[C@H](C=C(C)C)OC(=O)c4ccc(Cl)cc4)CC[C@@]3(C)[C@H]12` [KARAVOATE K], the IC50 (Plasmodium falciparum [1]) is reported as 13.3 µM, the IC50 (Plasmodium falciparum [2]) is reported as 23.3 µM and the IC50 (MCF7) is reported as over 133 µM. The selectivity ratio [3] was over 5.7 and the selectivity ratio [4] was over 10.

With `CO[C@H]1C=C2[C@@H](CC[C@H](OC(=O)c3ccc(Cl)cc3)C2(C)C)[C@]2(C)CC[C@]3(C)[C@@H]([C@H](C)C[C@H](C=C(C)C)OC(=O)c4ccc(Cl)cc4)CC[C@@]3(C)[C@H]12` [KARAVOATE L] the IC50 (Plasmodium falciparum [1]) was 22.5 µM, the IC50 (Plasmodium falciparum [2]) was 66 µM and the IC50 (MCF7) was over 133 µM. For the same compound, the selectivity ratio [3] was over 2 and the selectivity ratio [4] was over 5.9.

`COc1ccc(C(=O)O[C@@H](C=C(C)C)C[C@@H](C)[C@H]2CC[C@@]3(C)[C@@H]4[C@@H](OC)C=C5[C@@H](CC[C@H](O)C5(C)C)[C@]4(C)CC[C@]23C)cc1` [KARAVOATE M] gave an IC50 (Plasmodium falciparum [1]) of 1.3 µM, an IC50 (Plasmodium falciparum [2]) of 0.6 µM and an IC50 (MCF7) of over 133 µM. For the same compound, the selectivity ratio [3] was over 215 and the selectivity ratio [4] was over 43.6.

In the case of `COc1ccc(C(=O)O[C@H]2CC[C@@H]3C(=C[C@H](OC)[C@@H]4[C@@]3(C)CC[C@]3(C)[C@@H]([C@H](C)C[C@H](C=C(C)C)OC(=O)c5ccc(OC)cc5)CC[C@@]43C)C2(C)C)cc1` [KARAVOATE N], the IC50 (Plasmodium falciparum [1]) is reported as 2.4 µM, the IC50 (Plasmodium falciparum [2]) is reported as 47.9 µM and the IC50 (MCF7) is reported as over 133 µM. For the same compound, the selectivity ratio [3] was over 2.8 and the selectivity ratio [4] was over 55.4.

Compound `CO[C@H]1C=C2[C@@H](CC[C@H](O)C2(C)C)[C@]2(C)CC[C@]3(C)[C@@H]([C@H](C)C[C@H](C=C(C)C)OC(=O)/C=C/c4ccccc4)CC[C@@]3(C)[C@H]12` [KARAVOATE O] has an IC50 (Plasmodium falciparum [1]) of 6.6 µM, an IC50 (Plasmodium falciparum [2]) of 26.7 µM and an IC50 (MCF7) of over 133 µM. It also gave a selectivity ratio [3] of over 5 and a selectivity ratio [4] of over 20.3.

With `CO[C@H]1C=C2[C@@H](CC[C@H](OC(=O)/C=C/c3ccccc3)C2(C)C)[C@]2(C)CC[C@]3(C)[C@@H]([C@H](C)C[C@H](C=C(C)C)OC(=O)/C=C/c4ccccc4)CC[C@@]3(C)[C@H]12` [KARAVOATE P] the IC50 (Plasmodium falciparum [1]) was 65.2 µM, the IC50 (Plasmodium falciparum [2]) was 56.6 µM and the IC50 (MCF7) was over 133 µM. For the same compound, the selectivity ratio [3] was over 2.4 and the selectivity ratio [4] was over 2.

Reference: ChEMBL document CHEMBL1641571, “Karavilagenin C derivatives as antimalarials” (Bioorg Med Chem, 2011)
